Sampled rows, rich in hits. Any-hit rate of the full collection: about 3.3%.
ATG4B inhibitor: inhibitors of human ATG4B cysteine protease; Q9Y4P1; actives 0.51% (n = 340,000); ATG4B cleavage of LC3-PLA2, NBD-HPC fluorescence, 1 h; inhibition, % at 8.33 µM; in the data active means inhibition above about 40%
ABCB6 inh 2: inhibitors of human ABC transporter ABCB6 | Q9NP58 | K562-ABCB6 porphyrin accumulation, flow cytometry, 1 h; stronger effect = lower value | fluorescence ratio to DMSO, % at 10 µM | actives 0.19% (n = 360,000);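 active means fluorescence ratio to DMSO below 75%, the collection mean minus 3 SD; inconclusive means too few cells collected in the well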;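 further: signal is porphyrin accumulated inside mitochondria; 100% equals median channel fluorescence of DMSO control wells; lower ratio means ABCB6 inhibition with less porphyrin fluorescence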
Target sequence (Q9NP58 whole entry, looked up): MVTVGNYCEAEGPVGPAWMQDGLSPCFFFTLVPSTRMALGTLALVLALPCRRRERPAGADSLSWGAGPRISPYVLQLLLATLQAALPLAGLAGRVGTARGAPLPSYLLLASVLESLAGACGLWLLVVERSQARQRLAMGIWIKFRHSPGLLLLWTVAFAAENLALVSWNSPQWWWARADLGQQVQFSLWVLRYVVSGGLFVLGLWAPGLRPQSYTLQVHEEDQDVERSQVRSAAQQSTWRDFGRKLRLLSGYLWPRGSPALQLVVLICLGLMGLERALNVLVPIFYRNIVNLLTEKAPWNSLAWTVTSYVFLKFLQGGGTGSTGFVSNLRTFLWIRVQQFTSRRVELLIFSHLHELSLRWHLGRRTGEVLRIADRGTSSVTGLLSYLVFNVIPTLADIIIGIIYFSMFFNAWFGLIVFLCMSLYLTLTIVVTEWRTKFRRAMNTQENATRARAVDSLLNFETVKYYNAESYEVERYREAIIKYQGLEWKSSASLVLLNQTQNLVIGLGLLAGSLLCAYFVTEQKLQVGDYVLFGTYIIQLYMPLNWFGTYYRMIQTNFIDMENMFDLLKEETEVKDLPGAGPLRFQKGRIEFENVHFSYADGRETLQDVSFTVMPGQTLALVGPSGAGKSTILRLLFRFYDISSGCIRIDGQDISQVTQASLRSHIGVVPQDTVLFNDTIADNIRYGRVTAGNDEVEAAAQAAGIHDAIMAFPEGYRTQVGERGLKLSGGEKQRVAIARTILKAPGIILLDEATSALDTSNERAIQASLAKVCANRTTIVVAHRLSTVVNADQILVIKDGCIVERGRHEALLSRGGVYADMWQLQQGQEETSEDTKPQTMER
Arr AP2 block: human beta-arrestin and AP2 interaction inhibition. AID 504490. FITC-arrestin peptide / GST-AP2 beads, flow cytometry; AP2 beta2 appendage carries R879A mutation. inhibition, % at 10 µM. actives 0.31% (n = 340,000);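 active means inhibition above a set limit, near 3 SD of compounds lacking own fluorescence, cut at about 54% in these data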;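 further: plate controls were DMSO wells for no effect and 5 µM unlabelled arrestin peptide for full effect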
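test system = AP2 appendage R879A on GSH beads | buffer or medium = PBS plus Tween 20 (0.05%) and BSA (0.1%) | incubation = 12 min plus 1 h, RT | detection = bead flow cytometry, FITC channel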
Myeloid diff MLP: myeloid differentiation induction. actives 1% (n = 360,000). calls only at 10 µM. ER-HoxA9 myeloid progenitors, lysozyme-GFP differentiation, flow cytometry;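 active means normalized GFP-positive differentiation at or above the plate's own cutoff, the solvent-only control mean plus 3 SD; inconclusive means no clear call, values can overlap the other calls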;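 further: cells exposed to compound for four days before flow analysis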
NRP1-CendR mod: NRP-1/CendR interaction modulation | O14786 | FAM-RPARPAR peptide binding to NRP-1, fluorescence polarization | AID 602438 | inhibition, % at 25 µM | actives 0.85% (n = 360,000);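 active means inhibition or corrected inhibition above about 18%, plus a signal ratio from 0.5 to 1.5, limit read from the data, passing the limit was not always enough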
Granule exo inh: blocks lytic granule exocytosis. TALL-104 LAMP-1 surface exposure, flow cytometry; cells stimulated with thapsigargin and PMA. inhibition, % at 10 µM. actives 0.66% (n = 360,000). AID 651702;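 active means inhibition above about 55%, limit read from the data; inconclusive means no clear call, values can overlap the other calls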
Myeloid diff: compounds promoting myeloid differentiation; shares compounds with Myeloid diff MLP; ER-HoxA9 myeloid progenitors, GFP/Mac1 double-positive flow; calls only; actives 2% (n = 2,300);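 active means share of green or green-and-red cells above 9 and 9% in run 1 or 4 and 3% in run 2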
GFP autofluor: counter-screen for myeloid differentiation promoters: compound fluorescence; shares compounds with Myeloid diff MLP; ER-HoxA9 myeloid progenitors, no estrogen, GFP autofluorescence flow cytometry; vehicle wells 0%, positive control 100%; fluorescence response, % (test concentration not listed); actives 7.4% (n = 2,300);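 active means over 5% cells positive for green fluorescent reporter, or over 2% positive for both it and APC stain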;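 further: range taken on the double positive population between DMSO and positive control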
The depositor's hits bear a star; ! = not active in a repeat.

What do the screens show for `COC(=O)c1ccc(Cn2nc(C)c(Br)c2C)cc1`?
ATG4B inhibitor: -3; ABCB6 inh 2: 86; Arr AP2 block: 7; Myeloid diff MLP: inactive; NRP1-CendR mod: 12; Granule exo inh: -1

What do the screens show for `CCS(=O)(=O)c1ccc2c(c1)N(S(C)(=O)=O)CC(C(=O)NC1CC1)O2` (centres undefined)?
ATG4B inhibitor: -10; ABCB6 inh 2: 101; Arr AP2 block: 26; Myeloid diff MLP: active; NRP1-CendR mod: -5; Granule exo inh: 3; Myeloid diff: inactive; GFP autofluor: 2

Results for CC(C)(C)NCC(O)Cn1cc(C=O)c2ccccc21 (centres undefined) ?
ATG4B inhibitor: -9; ABCB6 inh 2: 101; Arr AP2 block: 2; Myeloid diff MLP: inactive; NRP1-CendR mod: 7; Granule exo inh: -5; Myeloid diff: inactive; GFP autofluor: 0

How did COc1ccc(CN(C)C(=O)c2ccc(NS(=O)(=O)c3ccc(F)cc3)cc2)c(OC)c1OC do in these assays?
ATG4B inhibitor: -6; ABCB6 inh 2: 103; Arr AP2 block: 8; Myeloid diff MLP: inactive; NRP1-CendR mod: 12; Granule exo inh: 2

How did CC/C(=N/NC(=O)c1ccc2c(c1)OCO2)c1ccccc1O do in these assays?
ATG4B inhibitor: 0; ABCB6 inh 2: 97; Arr AP2 block: 42; Myeloid diff MLP: inactive; NRP1-CendR mod: 1; Granule exo inh: 2; Myeloid diff: inactive; GFP autofluor: 0

Results for CC(=O)N(Cc1cccc(Br)c1)c1ccc(N2CCOCC2)c(Cl)c1 ?
ATG4B inhibitor: 3; ABCB6 inh 2: 94; Arr AP2 block: 16; Myeloid diff MLP: inactive; NRP1-CendR mod: 7; Granule exo inh: -3

Results for Cc1cccc(NC(=O)c2ccc(NS(=O)(=O)c3cccc4cccnc34)cc2)c1 ?
ATG4B inhibitor: 3; ABCB6 inh 2: 98; Arr AP2 block: 7; Myeloid diff MLP: inactive; NRP1-CendR mod: -4; Granule exo inh: -3; Myeloid diff: inactive; GFP autofluor: 0

What do the screens show for `Cc1cccc(C)c1NC(=O)C1(C)CSCC(=O)N1CCOc1ccccc1` (centres undefined)?
Myeloid diff MLP: inactive; NRP1-CendR mod: -4; Granule exo inh: -8; Myeloid diff: inactive; GFP autofluor: 0

What do the screens show for `CC1CCN(CC2C(=O)O[C@@H]3C[C@@]4(C)CCC[C@H](C)C4=C[C@H]23)CC(C)(C)C1` (some centres undefined)?
ATG4B inhibitor: -9; ABCB6 inh 2: 95; Arr AP2 block: -1; Myeloid diff MLP: inactive; NRP1-CendR mod: -11; Granule exo inh: 10; Myeloid diff: inactive; GFP autofluor: 0

Results for O=C(O)c1ccn2c(C(=O)c3ccc(Cl)cc3)c(-c3ccccc3)cc2c1 ?
ATG4B inhibitor: 20; ABCB6 inh 2: 114; Arr AP2 block: -5; Myeloid diff MLP: inactive; NRP1-CendR mod: -29; Granule exo inh: -18

What do the screens show for `CCc1ccc2c(c1)cc(CN(C(=S)Nc1ccccc1C)C1CC1)c1nnnn12`?
ATG4B inhibitor: -14; ABCB6 inh 2: 91; Arr AP2 block: 2; Myeloid diff MLP: inactive; NRP1-CendR mod: 14; Granule exo inh: -1; Myeloid diff: inactive; GFP autofluor: 0

What do the screens show for `CC(=O)CC(=O)NC(=NC1CCCCC1)Nc1nc(C)cc(C)n1`?
ATG4B inhibitor: -10; ABCB6 inh 2: 96; Arr AP2 block: 26; Myeloid diff MLP: active; NRP1-CendR mod: 8; Granule exo inh: -2; Myeloid diff: inactive; GFP autofluor: 0

What do the screens show for `COc1ccc(S(=O)(=O)N2CCCN(Cc3cccc(F)c3)CC2)cc1`?
ATG4B inhibitor: -3; ABCB6 inh 2: 91; Arr AP2 block: 4; Myeloid diff MLP: inactive; NRP1-CendR mod: 2; Granule exo inh: -2; Myeloid diff: inactive; GFP autofluor: 1

Results for CCOc1ccc(NS(=O)(=O)c2ccc(NS(=O)(=O)c3ccccc3)cc2)cc1 ?
ATG4B inhibitor: -11; ABCB6 inh 2: 100; Arr AP2 block: -1; Myeloid diff MLP: inactive; NRP1-CendR mod: -2; Granule exo inh: -5; Myeloid diff: inactive; GFP autofluor: 0

How did O=C(O)c1cccc(NC2=C(Cl)C(=O)c3ccccc3C2=O)c1 do in these assays?
ATG4B inhibitor: -5; ABCB6 inh 2: 102; Arr AP2 block: 10; Myeloid diff MLP: active; NRP1-CendR mod: 23; Granule exo inh: 31; Myeloid diff: inactive; GFP autofluor: 1

How did Cc1ccc(S(=O)(=O)N2CCOCC2)cc1C(=O)OCC(=O)Nc1ccc2c(c1)OCO2 do in these assays?
ATG4B inhibitor: -15; ABCB6 inh 2: 95; Arr AP2 block: 1; Myeloid diff MLP: inactive; NRP1-CendR mod: -1; Granule exo inh: -2

How did COc1ccccc1C(C)N(C)Cc1nc(COc2ccccc2)no1 (centres undefined) do in these assays?
ATG4B inhibitor: 3; ABCB6 inh 2: 98; Arr AP2 block: 5; Myeloid diff MLP: inactive; NRP1-CendR mod: 4; Granule exo inh: 0

What do the screens show for `O=C(NCCCNCc1ccccc1)c1ccccn1`?
ATG4B inhibitor: 4; ABCB6 inh 2: 106; Arr AP2 block: 14; Myeloid diff MLP: active!; NRP1-CendR mod: 8; Granule exo inh: 8; Myeloid diff: inactive; GFP autofluor: 0

How did COc1cc(NC(=O)c2cccc(F)c2)ccc1NC(=O)c1cc2ccccc2o1 do in these assays?
ATG4B inhibitor: 6; ABCB6 inh 2: 95; Arr AP2 block: -3; Myeloid diff MLP: inactive; NRP1-CendR mod: -5; Granule exo inh: 5

Results for CCC(=O)Nc1cccc(C(=O)/C=C/c2ccccc2)c1 ?
ATG4B inhibitor: -4; ABCB6 inh 2: 86; Arr AP2 block: 7; Myeloid diff MLP: inactive; NRP1-CendR mod: -15; Granule exo inh: 3; Myeloid diff: inactive; GFP autofluor: 3

What do the screens show for `OCCC1CN(Cc2cccc(-c3ccco3)c2)CCN1Cc1ccsc1` (centres undefined)?
ATG4B inhibitor: -20; ABCB6 inh 2: 100; Arr AP2 block: 10; Myeloid diff MLP: inactive; NRP1-CendR mod: 4; Granule exo inh: -5

What do the screens show for `COc1ccc2c(c1)C(=O)N1[C@H]3c4cc(C)ccc4OC[C@@H]3[C@H](c3ccccc3)[C@]1(C)C(=O)N2`?
ATG4B inhibitor: -9; ABCB6 inh 2: 95; Arr AP2 block: -1; Myeloid diff MLP: active; NRP1-CendR mod: -3; Granule exo inh: 14; Myeloid diff: inactive; GFP autofluor: 0

How did CC(=O)c1ccc(N2Cc3ccccc3/C2=N\C(=O)Nc2ccc(Cl)cc2)cc1 do in these assays?
ATG4B inhibitor: 4; ABCB6 inh 2: 96; Arr AP2 block: 26; Myeloid diff MLP: inactive; NRP1-CendR mod: 3; Granule exo inh: 6; Myeloid diff: inactive; GFP autofluor: 0
